The source made the active and inactive calls. No cut-off for these calls is given here.
What was measured:
Osteoblast [1] = test: Increase in proliferation of rat primary osteoblast cells at 0.1 to 10 uM after 24 hr by flow cytometry; assay type: functional, cell-based
Osteoblast [2] = test: Effect on alkaline phosphatase 2 gene expression in rat primary osteoblast cells assessed as expression ratio of treated to untreated control by microarray analysis; assay type: functional
MC3T3-E1 [3] = test: Increase in osteopontin mRNA levels in mouse MC3T3-E1 cells at 1 uM after 72 hrs by RT-PCR; assay type: functional, cell-based
Outline: (§1)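 Cells treated with 1 μm for 72 h; osteocalcin and osteopontin mRNA by RT-PCR, 30 cycles (95/52/72 °C, 1 min each), ethidium bromide–stained agarose gels; repeated at least twice from at least two cDNA preparations.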

Osteoblast [4] = test: Effect on matrix metalloprotease 10 gene expression in rat primary osteoblast cells assessed as expression ratio of treated to untreated control by microarray analysis; assay type: functional
Outline: (§2)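 Resveratrol-treated and vehicle-treated primary osteoblasts were profiled on a mouse osteogenesis-focused cDNA array (GEArray Q series) built to track gene expression during osteogenic differentiation. Each gene's signal in treated cells was expressed as a ratio to untreated control.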

Osteoblast [5] = test: Effect on matrix metalloprotease 2 gene expression in rat primary osteoblast cells assessed as expression ratio of treated to untreated control by microarray analysis; assay type: functional; outline: as §2
MC3T3-E1 [6] = test: Increase in BMP2 expression in mouse MC3T3-E1 cells expressing pBMP2delta1 mutant at 1 uM after 4 hrs by luciferase method relative to control; assay type: functional, cell-based
Outline: (§3)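 MC3T3-E1 cells transfected with BMP-2 promoter–luciferase constructs (full promoter or deletions), treated with 1 μm or vehicle for 4 h; Dual-Luciferase assay; means ± S.D.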

Osteoblast [7] = test: Effect on procollagen 4 alpha 1 gene expression in rat primary osteoblast cells assessed as expression ratio of treated to untreated control by microarray analysis; assay type: functional; outline: as §2
MG-63 [8] = test: Increase in proliferation of human MG63 cells at 0.1 to 10 uM after 24 hr by flow cytometry; assay type: functional, cell-based
[9] = Reversal of induction in BMP2 expression in mouse MC3T3-E1 cells transfected with dominant-negative mutant Src expression vector at 1 uM by Western blot; assay type: functional, cell-based
Outline: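 Src phosphorylation, ERα nuclear translocation and BMP-2 protein analysed by Western blot with ECL detection. Three independent experiments.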

T47D = test: Reduction in anchorage-independent colony formation of human T47D cells at 1 uM by soft agar colony forming assay; assay type: functional, cell-based
Outline: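 Seeded in 0.35% noble agar in DMEM/10% FBS over a 0.7% agar bed. Colonies of at least 50 μm counted after 3 weeks under a dissecting microscope, six replicates per treatment. Three separate experiments.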

Osteoblast [10] = test: Effect on epidermal growth factor gene expression in rat primary osteoblast cells assessed as expression ratio of treated to untreated control by microarray analysis; assay type: functional
MC3T3-E1 [11] = test: Increase in BMP2 expression in mouse MC3T3-E1 cells expressing pBMP2 mutant at 1 uM after 4 hrs by luciferase method relative to control; assay type: functional, cell-based; outline: as §3
Osteoblast [12] = test: Increase in osteopontin levels in rat primary osteoblast cells at 1 uM after 72 hrs by ELISA; assay type: functional, cell-based
Outline: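 Cells treated with 1 μm for 72 h; osteocalcin or osteopontin in culture medium by sandwich ELISA, HRP-streptavidin/TMB, 450 nm; percent change versus untreated control.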

Osteoblast [13] = test: Effect on procollagen 18alpha 1 gene expression in rat primary osteoblast cells assessed as expression ratio of treated to untreated control by microarray analysis; assay type: functional; outline: as §2
Rattus norvegicus = test: Increase in serum BMP2 levels in orally dosed ovariectomized Wistar rat after 10 weeks by ELISA relative to sham operated control; assay type: functional, organism-based
Outline: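 Ovariectomized rats given indicated doses or estrogen by oral feeding; serum BMP-2 by ELISA 10 weeks after surgery; compared with sham-operated group; n = 8/group, means ± S.D.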

Osteoblast [14] = test: Effect on procollagen 1 alpha 1 gene expression in rat primary osteoblast cells assessed as expression ratio of treated to untreated control by microarray analysis; assay type: functional; outline: as §2
MCF7 = test: Antitumor activity against human MCF7 cells xenografted in SCID mouse orthotropic model assessed as inhibition of 17beta estradiol-induced tumor formation at 10 mg/kg for 2 days; assay type: functional; set-up: scale not given: the % may be the effect or the level left
Outline: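 Tumor cells were inoculated orthotopically into the mammary fat pad of 6-week-old female SCID mice. […] Tumor volume was calculated as LW2/2. Tumor formation was scored as mice with tumors per total (20 per group), and tumor weight as mean ± S.D. Groups were compared by one-way ANOVA with LSD post-hoc comparisons.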

MG-63 [15] = test: Increase in osteocalcin mRNA levels in human MG63 cells at 1 uM after 72 hrs by RT-PCR; assay type: functional, cell-based; outline: as §1
MC3T3-E1 [16] = test: Increase in BMP2 mRNA levels in mouse MC3T3-E1 cells at 1 uM by RT-PCR method; assay type: functional, cell-based; conditions: TDE = time-dependent effect
Outline: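 Cells treated with 1 μm for 48 h; BMP-2 mRNA measured by quantitative real-time RT-PCR (SYBR Green, 0.5 μm each primer, 4 mm MgCl2, fluorescence read at 82 °C) and normalized.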

[17] = Reversal of increase in pBMP2 expression in rat primary osteoblast cells transfected with dominant-negative mutant Src expression vector at 1 uM by luciferase method; assay type: functional, cell-based
[18] = biological target: RAC-alpha serine/threonine-protein kinase (Homo sapiens) (UniProt P31749); test: Inhibition of IGF-induced Akt phosphorylation in human MDA-MB-231 cells by Western blot; assay type: cell-based
Outline: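 MDA-MB-231 cells, control or treated, stimulated with or without IGF; lysates analyzed by Western blot for Akt phosphorylation.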

[19] = biological target: RAC-alpha serine/threonine-protein kinase (Homo sapiens) (UniProt P31749); test: Reversal of induction of Akt inactivation in human MDA-MB-231 cells transfected with constitutively activated Akt mutant; assay type: cell-based
Osteoblast [20] = test: Effect on vascular endothelial growth factor A gene expression in rat primary osteoblast cells assessed as expression ratio of treated to untreated control by microarray analysis; assay type: functional
Outline: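 GEArray Q series Mouse Osteogenesis cDNA array profiling osteogenic-differentiation genes in treated versus vehicle-treated primary osteoblasts.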

MC3T3-E1 [21] = test: Reversal of increase in ER.DNA complex in mouse MC3T3-E1 cells at 1 uM by RT-PCR in presence of PP2; assay type: functional, cell-based
Outline: (§4)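 BMP-2 promoter quantified by real-time PCR (45 cycles, 61 °C anneal), reported as IP-to-input Ct ratio. DN-Src by 3 μg vector, PP2 at 10 μM; ICI182780 and tamoxifen at indicated concentrations.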

Osteoblast [22] = test: Inhibition of etoposide-induced apoptosis in rat primary osteoblast cells after 24 hrs by flow cytometry; assay type: functional, cell-based
Outline: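 Cells washed in PBS, held 30 min in 0.5% Triton X-100/PBS/0.05% RNase A, then propidium iodide (50 μg/ml) added and kept on ice 15–30 min. Apoptosis is the hypodiploid fraction below the G0/G1 peak, by flow cytometry. Run in triplicate and repeated on three occasions.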

Osteoblast [23] = test: Effect on bone morphogenetic protein 1 gene expression in rat primary osteoblast cells assessed as expression ratio of treated to untreated control by microarray analysis; assay type: functional
MC3T3-E1 [24] = test: Reversal of increase in ER.DNA complex in mouse MC3T3-E1 cells transfected with dominant-negative mutant Src expression vector at 1 uM by RT-PCR; assay type: functional, cell-based; outline: as §4
[25] = biological target: Forkhead box protein O3 (Homo sapiens) (UniProt O43524); test: Enhancement of FOXO3a activity in human MDA-MB-231 cells transfected with dominant negative Akt mutant; assay type: cell-based
Outline: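 MDA-MB-231 cells transfected with vector, constitutively active Akt or dominant negative Akt, treated ± compound; analyzed by Western blotting and BMP-2 promoter luciferase activity.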

Sequence of RAC-alpha serine/threonine-protein kinase (Homo sapiens) (P31749 whole entry): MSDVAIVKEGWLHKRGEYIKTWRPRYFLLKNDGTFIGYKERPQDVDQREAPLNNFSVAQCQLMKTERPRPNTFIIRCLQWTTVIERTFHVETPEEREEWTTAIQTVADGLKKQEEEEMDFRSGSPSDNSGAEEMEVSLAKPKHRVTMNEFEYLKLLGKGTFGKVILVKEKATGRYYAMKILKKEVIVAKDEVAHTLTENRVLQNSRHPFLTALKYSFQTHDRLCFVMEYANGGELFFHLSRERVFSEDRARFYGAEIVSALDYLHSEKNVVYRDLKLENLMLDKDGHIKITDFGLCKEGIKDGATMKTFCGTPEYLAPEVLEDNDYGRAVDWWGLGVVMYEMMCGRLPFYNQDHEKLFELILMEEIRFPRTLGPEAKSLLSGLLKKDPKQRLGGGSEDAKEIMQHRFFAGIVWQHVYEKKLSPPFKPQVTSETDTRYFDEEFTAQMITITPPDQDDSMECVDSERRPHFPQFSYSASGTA
Sequence of Forkhead box protein O3 (Homo sapiens) (O43524 whole entry): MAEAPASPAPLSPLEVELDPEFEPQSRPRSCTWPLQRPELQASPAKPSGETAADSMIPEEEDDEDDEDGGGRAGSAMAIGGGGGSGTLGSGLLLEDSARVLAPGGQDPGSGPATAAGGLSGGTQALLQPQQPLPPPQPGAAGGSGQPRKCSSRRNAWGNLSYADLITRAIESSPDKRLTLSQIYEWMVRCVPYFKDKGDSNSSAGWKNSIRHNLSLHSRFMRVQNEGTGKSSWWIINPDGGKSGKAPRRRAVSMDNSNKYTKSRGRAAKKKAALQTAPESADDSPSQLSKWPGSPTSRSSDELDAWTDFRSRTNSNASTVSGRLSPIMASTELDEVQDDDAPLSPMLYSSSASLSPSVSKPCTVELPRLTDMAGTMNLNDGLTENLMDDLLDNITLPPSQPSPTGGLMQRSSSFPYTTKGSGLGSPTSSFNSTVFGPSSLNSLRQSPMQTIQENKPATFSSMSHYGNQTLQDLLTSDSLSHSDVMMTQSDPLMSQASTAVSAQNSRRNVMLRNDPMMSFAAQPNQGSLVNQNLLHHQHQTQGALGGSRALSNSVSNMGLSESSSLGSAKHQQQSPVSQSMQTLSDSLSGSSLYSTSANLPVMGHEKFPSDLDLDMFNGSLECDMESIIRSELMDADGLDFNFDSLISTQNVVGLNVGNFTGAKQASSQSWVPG

Question: For `Oc1ccc(/C=C/c2cc(O)cc(O)c2)cc1` [RESVERATROL], which Activity (Osteoblast [1]) is on record?
Answer: Active

Question: What about the Ratio (Osteoblast [2]) of the same compound?
Answer: 8.63

Question: And the Activity (MC3T3-E1 [3])?
Answer: Active

Question: And the Ratio (Osteoblast [4])?
Answer: 1

Question: And the Ratio (Osteoblast [5])?
Answer: 0.46

Question: And the Activity (MC3T3-E1 [6])?
Answer: Active

Question: What about the Ratio (Osteoblast [7]) of the same compound?
Answer: 8.15

Question: What about the Activity (MG-63 [8]) of the same compound?
Answer: Active

Question: And the Activity [9]?
Answer: Active

Question: What about the Activity (T47D) of the same compound?
Answer: Active

Question: What about the Ratio (Osteoblast [10]) of the same compound?
Answer: 0.55

Question: And the Activity (MC3T3-E1 [11])?
Answer: Active

Question: What about the Activity (Osteoblast [12]) of the same compound?
Answer: Active

Question: What about the Ratio (Osteoblast [13]) of the same compound?
Answer: 3.16

Question: And the Activity (Rattus norvegicus)?
Answer: Active

Question: And the Ratio (Osteoblast [14])?
Answer: 9.67

Question: What about the Activity (MCF7) of the same compound?
Answer: 40%

Question: And the Activity (MG-63 [15])?
Answer: Active

Question: What about the Activity (MC3T3-E1 [16]) of the same compound?
Answer: tde

Question: And the Activity [17]?
Answer: Active

Question: And the Activity [18]?
Answer: Active

Question: And the Activity [19]?
Answer: Active

Question: What about the Ratio (Osteoblast [20]) of the same compound?
Answer: 0.44

Question: And the Activity (MC3T3-E1 [21])?
Answer: Active

Question: What about the Activity (Osteoblast [22]) of the same compound?
Answer: Active

Question: And the Ratio (Osteoblast [23])?
Answer: 1.5

Question: What about the Activity (MC3T3-E1 [24]) of the same compound?
Answer: Active

Question: And the Activity [25]?
Answer: Active

From ChEMBL document CHEMBL1156469 (2007)
